Measurements published in ChEMBL document CHEMBL1126616, “1,2-Cyclomethylenecarboxylic monoamide hydroxamic derivatives. A novel class of non-amino acid angiotensin converting enzyme inhibitors” (J Med Chem, 1993).

T1: Angiotensin-converting enzyme (Rattus norvegicus, UniProt P47820)
T1 sequence (P47820 whole entry): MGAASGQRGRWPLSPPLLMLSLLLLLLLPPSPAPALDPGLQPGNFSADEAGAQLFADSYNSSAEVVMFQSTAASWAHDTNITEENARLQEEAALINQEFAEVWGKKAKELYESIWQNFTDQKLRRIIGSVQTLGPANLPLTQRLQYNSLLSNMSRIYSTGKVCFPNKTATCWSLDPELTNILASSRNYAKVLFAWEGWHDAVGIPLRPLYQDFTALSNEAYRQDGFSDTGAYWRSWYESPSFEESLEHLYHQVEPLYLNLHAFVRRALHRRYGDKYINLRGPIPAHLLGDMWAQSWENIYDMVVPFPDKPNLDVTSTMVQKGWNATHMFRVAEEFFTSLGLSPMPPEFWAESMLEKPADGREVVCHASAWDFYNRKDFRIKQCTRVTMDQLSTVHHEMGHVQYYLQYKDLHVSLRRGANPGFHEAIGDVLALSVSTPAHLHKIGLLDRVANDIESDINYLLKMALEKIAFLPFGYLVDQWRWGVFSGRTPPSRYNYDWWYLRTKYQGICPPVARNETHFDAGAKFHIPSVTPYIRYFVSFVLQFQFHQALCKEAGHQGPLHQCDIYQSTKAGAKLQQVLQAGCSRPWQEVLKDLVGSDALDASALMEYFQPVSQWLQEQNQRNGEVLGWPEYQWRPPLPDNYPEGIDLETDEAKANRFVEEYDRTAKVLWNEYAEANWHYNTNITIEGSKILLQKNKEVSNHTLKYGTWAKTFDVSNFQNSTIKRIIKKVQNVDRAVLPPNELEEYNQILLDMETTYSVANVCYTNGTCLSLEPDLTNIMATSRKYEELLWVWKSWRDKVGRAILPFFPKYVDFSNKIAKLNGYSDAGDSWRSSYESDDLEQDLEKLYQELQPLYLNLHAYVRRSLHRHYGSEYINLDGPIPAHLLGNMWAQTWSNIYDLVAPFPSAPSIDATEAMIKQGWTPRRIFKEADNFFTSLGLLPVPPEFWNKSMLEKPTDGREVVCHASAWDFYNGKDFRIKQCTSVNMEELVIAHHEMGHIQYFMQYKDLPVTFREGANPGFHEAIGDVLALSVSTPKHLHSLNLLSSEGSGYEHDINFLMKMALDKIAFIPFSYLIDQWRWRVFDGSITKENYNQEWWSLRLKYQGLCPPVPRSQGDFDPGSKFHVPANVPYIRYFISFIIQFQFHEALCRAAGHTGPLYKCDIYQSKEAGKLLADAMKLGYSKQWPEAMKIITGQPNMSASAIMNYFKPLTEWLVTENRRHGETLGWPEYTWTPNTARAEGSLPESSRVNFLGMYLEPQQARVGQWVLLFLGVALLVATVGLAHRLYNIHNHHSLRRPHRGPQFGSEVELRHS

B1: Angiotensin-converting enzyme (Rattus norvegicus), P47820 (protein)
chain: MGAASGQRGRWPLSPPLLMLSLLLLLLLPPSPAPALDPGLQPGNFSADEAGAQLFADSYNSSAEVVMFQSTAASWAHDTNITEENARLQEEAALINQEFAEVWGKKAKELYESIWQNFTDQKLRRIIGSVQTLGPANLPLTQRLQYNSLLSNMSRIYSTGKVCFPNKTATCWSLDPELTNILASSRNYAKVLFAWEGWHDAVGIPLRPLYQDFTALSNEAYRQDGFSDTGAYWRSWYESPSFEESLEHLYHQVEPLYLNLHAFVRRALHRRYGDKYINLRGPIPAHLLGDMWAQSWENIYDMVVPFPDKPNLDVTSTMVQKGWNATHMFRVAEEFFTSLGLSPMPPEFWAESMLEKPADGREVVCHASAWDFYNRKDFRIKQCTRVTMDQLSTVHHEMGHVQYYLQYKDLHVSLRRGANPGFHEAIGDVLALSVSTPAHLHKIGLLDRVANDIESDINYLLKMALEKIAFLPFGYLVDQWRWGVFSGRTPPSRYNYDWWYLRTKYQGICPPVARNETHFDAGAKFHIPSVTPYIRYFVSFVLQFQFHQALCKEAGHQGPLHQCDIYQSTKAGAKLQQVLQAGCSRPWQEVLKDLVGSDALDASALMEYFQPVSQWLQEQNQRNGEVLGWPEYQWRPPLPDNYPEGIDLETDEAKANRFVEEYDRTAKVLWNEYAEANWHYNTNITIEGSKILLQKNKEVSNHTLKYGTWAKTFDVSNFQNSTIKRIIKKVQNVDRAVLPPNELEEYNQILLDMETTYSVANVCYTNGTCLSLEPDLTNIMATSRKYEELLWVWKSWRDKVGRAILPFFPKYVDFSNKIAKLNGYSDAGDSWRSSYESDDLEQDLEKLYQELQPLYLNLHAYVRRSLHRHYGSEYINLDGPIPAHLLGNMWAQTWSNIYDLVAPFPSAPSIDATEAMIKQGWTPRRIFKEADNFFTSLGLLPVPPEFWNKSMLEKPTDGREVVCHASAWDFYNGKDFRIKQCTSVNMEELVIAHHEMGHIQYFMQYKDLPVTFREGANPGFHEAIGDVLALSVSTPKHLHSLNLLSSEGSGYEHDINFLMKMALDKIAFIPFSYLIDQWRWRVFDGSITKENYNQEWWSLRLKYQGLCPPVPRSQGDFDPGSKFHVPANVPYIRYFISFIIQFQFHEALCRAAGHTGPLYKCDIYQSKEAGKLLADAMKLGYSKQWPEAMKIITGQPNMSASAIMNYFKPLTEWLVTENRRHGETLGWPEYTWTPNTARAEGSLPESSRVNFLGMYLEPQQARVGQWVLLFLGVALLVATVGLAHRLYNIHNHHSLRRPHRGPQFGSEVELRHS

species: Rattus norvegicus; assay: Maximum rate for the hydrolysis of hippuryl-glycyl-glycine by rat serum ACE at the concentration of 6 nM (mean +/- SEM); assay type: ADME; settings: 0.006 µM
Method in brief: (§1)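 For rat serum ACE kinetics, the dependence of hippurylglycylglycine hydrolysis rate on substrate concentration was measured at increasing inhibitor concentrations. Apparent Km and Vmax were derived for each inhibitor level.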

| Vmax | Molecule |
| --- | --- |
| 1.16 uM min-1 ml-1 | CN(CC(=O)NO)C(=O)C1CCCCC1C(=O)O (stereo in doubt; 21a) |

substrate: CN(CC(=O)NO)C(=O)C1CCCCC1C(=O)O; assay: Michaelis-Menten's constant for the hydrolysis of hippuryl-glycyl-glycine by rat serum ACE; assay type: cell-free; settings: not given; method in brief: as §1

| Molecule | Km |
| --- | --- |
| B1 | 21 mM |

substrate: CN(CC(=O)NO)C(=O)C1CCCCC1C(=O)O; assay: Michaelis-Menten's constant for the hydrolysis of hippuryl-glycyl-glycine by rat serum ACE at the concentration of 3 nM; settings: not given; method in brief: as §1

| Molecule | Km |
| --- | --- |
| B1 | 43 mM |

substrate: CN(CC(=O)NO)C(=O)C1CCCCC1C(=O)O; assay: Michaelis-Menten's constant for the hydrolysis of hippuryl-glycyl-glycine by rat serum ACE at the concentration of 12 nM; assay type: cell-free; settings: not given; method in brief: as §1

| Molecule | Km |
| --- | --- |
| B1 | 129 mM |

species: Rattus norvegicus; assay: Maximum rate for the hydrolysis of hippuryl-glycyl-glycine by rat serum ACE at the concentration of 3 nM; assay type: ADME; settings: 0.003 µM; method in brief: as §1

| Vmax | Molecule |
| --- | --- |
| 1.25 uM min-1 ml-1 | CN(CC(=O)NO)C(=O)C1CCCCC1C(=O)O (stereo in doubt; 21a) |

target: T1, Angiotensin-converting enzyme; assay: In vitro inhibitory activity against rat serum angiotensin I converting enzyme using hippuryl-glycyl-glycine as substrate; assay type: cell-free; settings: not given

| IC50 | Molecule |
| --- | --- |
| 1400 nM | CN(CC(=O)NO)C(=O)C1CCCC1C(=O)O (stereo unspecified) |
| 45 nM | CN(CC(=O)NO)C(=O)C1CCCCC1C(=O)O (trans isomer) |
| 400 nM | CCCN(CC(=O)NO)C(=O)C1CCCCC1C(=O)O (cis isomer) |
| 500 nM | CC(C)N(CC(=O)NO)C(=O)C1CCCCC1C(=O)O (trans isomer) |
| 2900 nM | CCN(CC(=O)NO)C(=O)C1CCCCC1C(=O)O (stereo in doubt; 16c) |
| > 150000 nM | O=C(CNC(=O)C1CCCCC1C(=O)O)NOCc1ccccc1 (cis isomer) |
| 1800 nM | CN(CC(=O)NO)C(=O)C1CCCCC1C(=O)O (stereo in doubt; 21b) |
| 18 nM | CCN(CC(=O)NO)C(=O)C1CCCCC1C(=O)O (stereo in doubt; 10g) |
| 23500 nM | CN(CC(=O)NO)C(=O)C1CCCCC1C(=O)O (stereo in doubt; 16a) |
| > 150000 nM | CCCN(CC(=O)O)C(=O)C1CCCCC1C(=O)O (stereo unspecified) |
| 7 nM | CN(CC(=O)NO)C(=O)C1CCCCC1C(=O)O (stereo in doubt; 21a) |
| > 150000 nM | O=C(CNC(=O)C1CCCCC1C(=O)O)NOCc1ccccc1 (stereo in doubt; 9b) |
| > 150000 nM | CCN(CC(=O)O)C(=O)C1CCCC1C(=O)O (cis isomer) |
| 624000 nM | O=C(O)CCC(=O)N1CCCC1C(=O)O (stereo unspecified) |
| 75000 nM | CCN(CC(=O)O)C(=O)C1CCCCC1C(=O)O (stereo in doubt; 7d) |
| 24 nM | CN(CC(=O)NO)C(=O)C1CCCCC1C(=O)O (stereo in doubt; 16b) |
| 150 nM | CCCN(CC(=O)NO)C(=O)C1CCCCC1C(=O)O (trans isomer) |
| 10000 nM | O=C(O)C1CCCCC1C(=O)NCCS (stereo in doubt; 8b) |

species: Rattus norvegicus; assay: Maximum rate for the hydrolysis of hippuryl-glycyl-glycine by rat serum ACE at the concentration of 12 nM; assay type: ADME; settings: 0.012 µM; method in brief: as §1

| Vmax | Molecule |
| --- | --- |
| 1.36 uM min-1 ml-1 | CN(CC(=O)NO)C(=O)C1CCCCC1C(=O)O (stereo in doubt; 21a) |

substrate: CN(CC(=O)NO)C(=O)C1CCCCC1C(=O)O; assay: Michaelis-Menten's constant for the hydrolysis of hippuryl-glycyl-glycine by rat serum Angiotensin I Converting Enzyme at the concentration of 6 nM; assay type: cell-free; settings: not given; method in brief: as §1

| Molecule | Km |
| --- | --- |
| B1 | 62 mM |

species: Rattus norvegicus; assay: Maximum rate for the hydrolysis of hippuryl-glycyl-glycine by rat serum ACE; assay type: ADME; settings: not given; method in brief: as §1

| Vmax | Molecule |
| --- | --- |
| 1.31 uM min-1 ml-1 | CN(CC(=O)NO)C(=O)C1CCCCC1C(=O)O (stereo in doubt; 21a) |
